From ChEMBL document CHEMBL4229525, “Anti-angiogenic and anticancer effects of baicalein derivatives based on transgenic zebrafish model” (Bioorg Med Chem, 2018)

Columns and labels:
[1] = Antiangiogenic index, ratio of LC100 for 24 to 72 hrs post fertilized zebra fish embryo harboring fli1:EGFP to MEC for antiangiogenic activity in 24 to 72 hrs post fertilized zebra fish embryo harboring fli1:EGFP; type: toxicity, organism-based, Danio rerio; conditions: fli1:EGFP transgenic, zebrafish, in vivo
Procedure, shortened: (§1)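 Dechorionated Tg(fli1:EGFP) embryos at 24 hpf, 20 per group, were kept in 1 mL embryo water with compound at 28.5 °C for a further 48 h. Compound was tested at 1, 5, 10, 25, 50, 75, 100, 150 and 200 μM. At 72 hpf, embryos anaesthetised with 0.016% tricaine had their ISVs imaged by fluorescence microscopy, with SU5416 as positive control. Definitions used: LOEC is anti-angiogenic effect in most larvae; LOTC is lowest toxic concentration; LC100 is total embryo lethality. TI = LOTC/LOEC; AI = LC100/LOEC.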

Danio rerio [2] = species on record: Danio rerio; test: Antiangiogenic activity in 24 to 72 hrs post fertilized zebra fish embryo harboring fli1:EGFP after 48 hrs by fluorescence microscopic analysis; type: functional
Procedure, shortened: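 Tg(fli1:EGFP) zebrafish: 20 dechorionated 24 hpf embryos per group in 1 mL embryo water with compound (1, 5, 10, 25, 50, 75, 100, 150, 200 μM), 28.5 °C for 48 h. Embryos anaesthetised in 0.016% tricaine; ISVs imaged by fluorescence microscopy at 72 hpf and scored for vessel defects and overall morphology. SU5416 positive control.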

Danio rerio [3] = species on record: Danio rerio; test: Toxicity in 24 to 72 hrs post fertilized zebra fish embryo harboring fli1:EGFP; type: organism-based; conditions: zebrafish, in vivo; procedure, shortened: as §1
[4] = Toxicity index, ratio of MTC for 24 to 72 hrs post fertilized zebra fish embryo harboring fli1:EGFP to MEC for antiangiogenic activity in 24 to 72 hrs post fertilized zebra fish embryo harboring fli1:EGFP; type: organism-based, Danio rerio; conditions: fli1:EGFP transgenic, zebrafish, in vivo; procedure, shortened: as §1

Structure (SMILES)	selectivity ratio [1]	MEC (Danio rerio [2])	LC100 (Danio rerio [3])	MTC (Danio rerio [3])	selectivity ratio [4]
O=C(COc1c(OCc2ccccc2)cc2oc(-c3ccccc3)cc(=O)c2c1O)N1CCN(CCO)CC1	1	200 µM	200 µM	200 µM	1
COc1c(OCCCN(C)CCO)c(O)cc2oc(-c3ccccc3)cc(=O)c12	> 2	100 µM	> 200 µM	100 µM	1
O=C(COc1c(OCc2ccccc2)cc2oc(-c3ccccc3)cc(=O)c2c1O)N(CCO)CCO	2	100 µM	200 µM	100 µM	1
CN1CCN(C(=O)COc2c(O)cc3oc(-c4ccccc4)cc(=O)c3c2O)CC1	5	10 µM	50 µM	15 µM	1.5
O=C(O)CCC(=O)OCCOc1c(O)cc2oc(-c3ccccc3)cc(=O)c2c1O	1.5	50 µM	75 µM	> 75 µM	> 1.5
O=C(COc1c(O)cc2oc(-c3ccccc3)cc(=O)c2c1O)N1CCC(O)CC1	2	50 µM	100 µM	50 µM	1
O=c1cc(-c2ccccc2)oc2cc(O)c(OCCCO)c(O)c12	6	2.5 µM	15 µM	2.5 µM	1
Cc1cc(C)c(/C=C2\C(=O)Nc3ccccc32)[nH]1 [SEMAXANIB]	5	1 µM	5 µM	1.5 µM	1.5
O=c1cc(-c2ccccc2)oc2cc(O)c(OCCCCCCO)c(O)c12	4	2.5 µM	10 µM	2.5 µM	1
O=c1cc(-c2ccccc2)oc2cc(O)c(OCCCCCO)c(O)c12	5	1 µM	5 µM	1 µM	1
O=C(COc1c(O)cc2oc(-c3ccccc3)cc(=O)c2c1O)N1CCNCC1	5	10 µM	50 µM	15 µM	1.5
O=C(COc1c(OCc2ccccc2)cc2oc(-c3ccccc3)cc(=O)c2c1O)N1CCC(O)CC1	4	25 µM	100 µM	25 µM	1
O=C(O)COc1c(O)cc2oc(-c3ccccc3)cc(=O)c2c1O		>50 µM	50 µM	> 50 µM	
CC(C)=CCOc1cc2oc(-c3ccccc3)cc(=O)c2c(O)c1O	2	50 µM	100 µM	50 µM	1
O=C(COc1c(OCc2ccccc2)cc2oc(-c3ccccc3)cc(=O)c2c1O)N1CCN(c2ncccn2)CC1	1.3	75 µM	100 µM	75 µM	1
O=c1cc(-c2ccccc2)oc2cc(O)c(OCCCCCNCCO)c(O)c12	4	25 µM	100 µM	50 µM	2
CN(C)CCNC(=O)COc1c(O)cc2oc(-c3ccccc3)cc(=O)c2c1O	> 2	100 µM	> 200 µM	100 µM	1
O=C(COc1c(O)cc2oc(-c3ccccc3)cc(=O)c2c1O)N(CCO)CCO		>200 µM	> 200 µM	> 200 µM	
CCN1CCN(C(=O)COc2c(OCc3ccccc3)cc3oc(-c4ccccc4)cc(=O)c3c2O)CC1			Nd(Insoluble)	Nd(Insoluble)	
